One experiment has as its system Aspergillus flavus. The experiment in a line: Antifungal activity against Aspergillus flavus NRRL 6541 at 200 ug/disk. It is filed as functional, organism-based.
Another experiment relates to Bacillus subtilis. The experiment in a line: Antibacterial activity against Bacillus subtilis at 100 ug/disk. It is filed as functional. The procedure, abridged: (§1)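 Disk diffusion assay with 100 μg of compound per disk. Strains used were Staphylococcus aureus ATCC 29213 and Bacillus subtilis ATCC 6051. The read-out was the diameter of the zone of inhibition in mm.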

A further experiment relates to Staphylococcus aureus. The experiment can be described thus: Antibacterial activity against Staphylococcus aureus ATCC 29213 at 100 ug/disk. It is filed as functional. In outline:
as §1

The next experiment concerns Fusarium verticillioides. The experiment in a line: Antifungal activity against Fusarium verticillioides NRRL 25457 at 200 ug/disk. It is filed as functional, organism-based.
The subject of a further experiment is Candida albicans. The experiment in a line: Antifungal activity against Candida albicans ATCC 14053 at 200 ug/disk. The experiment is classed as functional, organism-based.

The source made the active and inactive calls. The rule behind the calls is not given here.

In the case of `COc1cc(C)c(C(=O)O[C@@H]2[C@H](O)[C@@H](CO)O[C@H]2n2ccc(=O)[nH]c2=O)c(OC)c1`, the result in the experiment on Aspergillus flavus, in the experiment with Bacillus subtilis, in the experiment with Staphylococcus aureus, with Fusarium verticillioides and with Candida albicans was inactive.
On to `COc1cc(O)cc(C)c1C(=O)O[C@H]1[C@@H](OC(C)=O)[C@H](n2ccc(=O)n(C)c2=O)O[C@@H]1CO`, for which the outcome in the experiment with Aspergillus flavus, in the experiment on Bacillus subtilis, with Staphylococcus aureus, in the experiment with Fusarium verticillioides and in the experiment on Candida albicans was inactive.
In the case of `COc1cc(O)cc(C)c1C(=O)O[C@H]1[C@@H](OC(C)=O)[C@H](n2ccc(=O)[nH]c2=O)O[C@@H]1CO`, the outcome in the experiment with Aspergillus flavus, in the experiment with Fusarium verticillioides and in the experiment with Candida albicans was inactive. The zone of inhibition at 100 µg/disc in the experiment with Bacillus subtilis (read-out: IZ) worked out at 12 mm.
On to `COc1cc(C)c(C(=O)O[C@H]2[C@@H](O)[C@H](n3ccc(=O)[nH]c3=O)O[C@@H]2CO)c(OC)c1`, for which the outcome with Aspergillus flavus, in the experiment with Bacillus subtilis, in the experiment with Staphylococcus aureus, with Fusarium verticillioides and with Candida albicans was inactive.
On to `COc1cc(C)c(C(=O)O[C@H]2[C@@H](OC(C)=O)[C@H](n3ccc(=O)[nH]c3=O)O[C@@H]2CO)c(OC)c1`, for which the result in the experiment with Aspergillus flavus, in the experiment with Fusarium verticillioides and in the experiment on Candida albicans was inactive. For the same compound, the zone of inhibition at 100 µg/disc in the experiment with Staphylococcus aureus (read-out: IZ) came out at 18 mm.
In the case of `COc1cc(C)c(C(=O)O[C@H]2[C@@H](OC(C)=O)[C@H](n3ccc(=O)[nH]c3=O)O[C@@H]2CO)c(O)c1`, the outcome with Aspergillus flavus, in the experiment with Bacillus subtilis, in the experiment on Staphylococcus aureus, with Fusarium verticillioides and in the experiment on Candida albicans was inactive.
As to `COc1cc(O)cc(C)c1C(=O)O[C@H]1[C@@H](O)[C@H](n2ccc(=O)n(C)c2=O)O[C@@H]1CO`, the outcome with Aspergillus flavus, in the experiment on Bacillus subtilis, with Staphylococcus aureus, with Fusarium verticillioides and with Candida albicans was inactive.

Source of the values: ChEMBL document CHEMBL1140638, “Kipukasins, nucleoside derivatives from Aspergillus versicolor” (2007).
